Data on 16 molecules can be found in ChEMBL document CHEMBL3593190, “Triterpenoids with Promoting Effects on the Differentiation of PC12 Cells from the Steamed Roots of Panax notoginseng” (J Nat Prod, 2015).

Broadly, the IC50 is the concentration that inhibits the measured activity by half. A higher IC50 goes with a need for much substance. What is called EC50 is the concentration that produces a half-maximal response. Read a low EC50 as a more potent agent.

The structures appear in SMILES notation. Some results are limits rather than exact numbers.

Assay [1] has as its system PC-12. Kind of assay: Neurotrophic activity in rat PC12 cells assessed as stimulation of NGF-induced neurite outgrowth at 10 uM after 72 hrs by phase-contrast microscopic analysis relative to control. It is filed as functional. In short, it runs like this:
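PC12 cells kept in F12 with 12.5% horse serum and 2.5% FBS at 37 °C, 5% CO2, then seeded at 5 × 10^4 cells/mL on poly-L-lysine. After 24 h, medium switched to 10 μM compound (DMSO, final 0.05%) plus 5 ng/mL NGF; controls: no NGF, 5 ng/mL or 50 ng/mL NGF. After 72 h, phase-contrast scoring: neurite ≥ soma diameter; % neurite-bearing cells, ≥100 cells/view, 5 views/well.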

The subject of assay [2] is HL-60. The assay can be described thus: Cytotoxicity against human HL60 cells. It counts as functional, cell-based.
A short description of assay [3]: Cytotoxicity against human […] cells. It is filed as functional, cell-based.
Assay [4] has as its system A549. The assay can be described thus: Cytotoxicity against human A549 cells. It counts as functional, cell-based.
Assay [5] has as its system MCF7. The assay can be described thus: Cytotoxicity against human MCF7 cells. It is filed as functional, cell-based.
Assay [6] relates to SW480. Kind of assay: Cytotoxicity against human SW480 cells. It is filed as functional, cell-based.
Assay [7] has as its system Human alphaherpesvirus 1. Kind of assay: Antiviral activity against HSV1. It is filed as functional, organism-based.
Assay [8] has as its system Human alphaherpesvirus 2. Kind of assay: Antiviral activity against HSV2. It is filed as functional, organism-based.

In the case of `CC(C)=CCC[C@@](C)(O)[C@H]1CC[C@]2(C)[C@@H]1[C@H](O)C[C@@H]1[C@@]3(C)CC[C@H](O[C@@H]4O[C@H](CO)[C@@H](O)[C@H](O)[C@H]4O[C@@H]4O[C@H](CO)[C@@H](O)[C@H](O)[C@H]4O)C(C)(C)[C@@H]3CC[C@]12C`, in assay [1], the Activity is given as 9.5%. Also, the IC50 in assay [2], in assay [3], in assay [4], in assay [5] and in assay [6] was more than 10 µM each time.

Take `CC(C)(O)[C@@H](O)/C=C/[C@](C)(O)[C@H]1CC[C@]2(C)[C@@H]1[C@H](O)C[C@@H]1[C@@]3(C)CC[C@H](O[C@@H]4O[C@H](CO)[C@@H](O)[C@H](O)[C@H]4O[C@@H]4O[C@H](CO)[C@@H](O)[C@H](O)[C@H]4O)C(C)(C)[C@@H]3CC[C@]12C`: the Activity in assay [1] stood at 8.2%. For the same molecule, the IC50 in assay [2], in assay [3], in assay [4], in assay [5] and in assay [6] was more than 10 µM each time.

Turning to `CC(C)(O)[C@H](O)/C=C/[C@](C)(O)[C@H]1CC[C@]2(C)[C@@H]1[C@H](O)C[C@@H]1[C@@]3(C)CC[C@H](O[C@@H]4O[C@H](CO)[C@@H](O)[C@@H](O)[C@H]4O[C@@H]4O[C@H](CO)[C@@H](O)[C@H](O)[C@H]4O)C(C)(C)[C@@H]3CC[C@]12C`, the Activity in assay [1] came to 10.8%. The IC50 in assay [2], in assay [3], in assay [4], in assay [5] and in assay [6] was more than 10 µM in each case.

On to `C/C(=C\[C@@H](O)[C@H](O)C(C)(C)O)[C@H]1CC[C@]2(C)[C@@H]1[C@H](O)C[C@@H]1[C@@]3(C)CC[C@H](O)C(C)(C)[C@@H]3[C@@H](O[C@@H]3O[C@H](CO)[C@@H](O)[C@H](O)[C@H]3O)C[C@]12C`, for which, in assay [1], the Activity is 9.9%. Also, the IC50 in assay [2], in assay [3], in assay [4], in assay [5] and in assay [6] was more than 10 µM each time.

With `C/C(=C/[C@H](O)[C@@H](O)C(C)(C)O)[C@H]1CC[C@]2(C)[C@@H]1[C@H](O)C[C@@H]1[C@@]3(C)CC[C@H](O)C(C)(C)[C@@H]3[C@@H](O[C@@H]3O[C@H](CO)[C@@H](O)[C@H](O)[C@H]3O)C[C@]12C`, the Activity in assay [1] came out at 11.4%. In addition, the IC50 in assay [2], in assay [3], in assay [4], in assay [5] and in assay [6] was more than 10 µM in each case.

Take `C/C(=C/[C@@H](O)[C@H](O)C(C)(C)O)[C@H]1CC[C@]2(C)[C@@H]1[C@H](O)C[C@@H]1[C@@]3(C)CC[C@H](O)C(C)(C)[C@@H]3[C@@H](O[C@@H]3O[C@H](CO)[C@@H](O)[C@H](O)[C@H]3O)C[C@]12C`: in assay [1], the Activity is listed as 10.9%. For the same molecule, the IC50 in assay [2], in assay [3], in assay [4], in assay [5] and in assay [6] was more than 10 µM in each case.

With `CO[C@@H](/C=C(\C)[C@H]1CC[C@]2(C)[C@@H]1[C@H](O)C[C@@H]1[C@@]3(C)CC[C@H](O)C(C)(C)[C@@H]3[C@@H](O[C@@H]3O[C@H](CO)[C@@H](O)[C@H](O)[C@H]3O)C[C@]12C)[C@@H]1OC1(C)C`, the Activity in assay [1] is given as 11.6%. In addition, the IC50 in assay [2], in assay [3], in assay [4], in assay [5] and in assay [6] was more than 10 µM throughout.

Take `CO[C@@H](/C=C(\C)[C@H]1CC[C@]2(C)[C@@H]1[C@H](O)C[C@@H]1[C@@]3(C)CC[C@H](O[C@@H]4O[C@H](CO)[C@@H](O)[C@H](O)[C@H]4O[C@@H]4O[C@H](CO)[C@@H](O)[C@H](O)[C@H]4O)C(C)(C)[C@@H]3CC[C@]12C)[C@@H]1OC1(C)C`: the Activity in assay [1] is 11.4%. The IC50 in assay [2], in assay [3], in assay [4], in assay [5] and in assay [6] was more than 10 µM in each case.

For the molecule `C/C(=C\C[C@H](O)C(C)(C)O)[C@H]1CC[C@]2(C)[C@@H]1[C@H](O)C[C@@H]1[C@@]3(C)CC[C@H](O)C(C)(C)[C@@H]3[C@@H](O[C@@H]3O[C@H](CO)[C@@H](O)[C@H](O)[C@H]3O)C[C@]12C`, the Activity in assay [1] amounted to 9.3%. In addition, the IC50 in assay [2], in assay [3], in assay [4], in assay [5] and in assay [6] was more than 10 µM throughout.

On to `CC(C)=CCC[C@@](C)(O)[C@H]1CC[C@]2(C)[C@@H]1[C@H](O)C[C@@H]1[C@@]3(C)CC[C@H](O)C(C)(C)[C@@H]3[C@@H](O[C@@H]3O[C@H](CO)[C@@H](O)[C@H](O)[C@H]3O)C[C@]12C`, for which the Activity in assay [1] is 8.5%. Besides, the IC50 in assay [2], in assay [3], in assay [4], in assay [5] and in assay [6] was more than 10 µM in each case.

In the case of `C=C(CCC=C(C)C)[C@H]1CC[C@]2(C)[C@@H]1[C@H](O)C[C@@H]1[C@@]3(C)CC[C@H](O[C@@H]4O[C@H](CO)[C@@H](O)[C@H](O)[C@H]4O)C(C)(C)[C@@H]3CC[C@]12C`, the Activity in assay [1] turned out to be 8.9%. For the same molecule, the IC50 in assay [2], in assay [3], in assay [4], in assay [5] and in assay [6] was more than 10 µM in each case.

Regarding `CC(=O)OC[C@H]1O[C@@H](O[C@H]2[C@H](O[C@H]3CC[C@]4(C)[C@H]5C[C@@H](O)[C@@H]6[C@@H]([C@@](C)(O)CCC=C(C)C)CC[C@@]6(C)[C@]5(C)CC[C@H]4C3(C)C)O[C@H](CO)[C@@H](O)[C@@H]2O)[C@H](O)[C@@H](O)[C@@H]1O`, in assay [1], the Activity was 9.3%. The IC50 in assay [2], in assay [3], in assay [4], in assay [5] and in assay [6] was more than 10 µM each time.

As for `CC(=O)OC[C@H]1O[C@@H](O[C@H]2[C@H](O[C@H]3CC[C@]4(C)[C@H]5C[C@@H](O)[C@@H]6[C@@H]([C@](C)(O)CCC=C(C)C)CC[C@@]6(C)[C@]5(C)CC[C@H]4C3(C)C)O[C@H](CO)[C@@H](O)[C@@H]2O)[C@H](O)[C@@H](O)[C@@H]1O`, the Activity in assay [1] amounted to 13.4%. Also, the concentration for half-maximal inhibition (IC50) in assay [2], in assay [3], in assay [4], in assay [5] and in assay [6] was more than 10 µM in each case.

In the case of `CC(C)(O)CCC[C@@](C)(O)[C@H]1CC[C@]2(C)[C@@H]1[C@H](O)C[C@@H]1[C@@]3(C)CC[C@H](O)C(C)(C)[C@@H]3[C@@H](O[C@@H]3O[C@H](CO)[C@@H](O)[C@H](O)[C@H]3O)C[C@]12C`, the Activity in assay [1] was determined as 8.6%. Besides, the IC50 in assay [2], in assay [3], in assay [4], in assay [5] and in assay [6] was more than 10 µM in each case.

For the molecule `C=C(CCCC(C)(C)O)[C@H]1CC[C@]2(C)[C@@H]1[C@H](O)C[C@@H]1[C@@]3(C)CC[C@H](O)C(C)(C)[C@@H]3[C@@H](O[C@@H]3O[C@H](CO)[C@@H](O)[C@H](O)[C@H]3O)C[C@]12C`, in assay [1], the Activity is recorded as 8.3%. In addition, the IC50 in assay [2], in assay [3], in assay [4], in assay [5] and in assay [6] was more than 10 µM in each case.

Regarding `CC(C)=CCC[C@](C)(O)[C@H]1CC[C@]2(C)[C@@H]1[C@H](O)C[C@@H]1[C@@]3(C)CC[C@H](O[C@@H]4O[C@H](CO)[C@@H](O)[C@H](O)[C@H]4O[C@@H]4O[C@H](CO)[C@@H](O)[C@H](O)[C@H]4O[C@@H]4OC[C@@H](O)[C@H](O)[C@H]4O)C(C)(C)[C@@H]3CC[C@]12C`, the EC50 in assay [7] amounted to 16.5 µM; in assay [8], 19.4 µM.
